Test results from ChEMBL document CHEMBL2390866, “Novel pyrimidoazepine analogs as serotonin 5-HT(2A) and 5-HT(2C) receptor ligands for the treatment of obesity” (Eur J Med Chem, 2013).

Columns and labels:
[1] = target: T1, 5-hydroxytryptamine receptor 2C (Homo sapiens, UniProt P28335); assay: Displacement of [3H]-mesulergine from human recombinant 5HT-2C receptor expressed in CHOK1 cell membranes after 30 mins; set-up: species or system CHO-K1
T1 sequence (P28335 whole entry): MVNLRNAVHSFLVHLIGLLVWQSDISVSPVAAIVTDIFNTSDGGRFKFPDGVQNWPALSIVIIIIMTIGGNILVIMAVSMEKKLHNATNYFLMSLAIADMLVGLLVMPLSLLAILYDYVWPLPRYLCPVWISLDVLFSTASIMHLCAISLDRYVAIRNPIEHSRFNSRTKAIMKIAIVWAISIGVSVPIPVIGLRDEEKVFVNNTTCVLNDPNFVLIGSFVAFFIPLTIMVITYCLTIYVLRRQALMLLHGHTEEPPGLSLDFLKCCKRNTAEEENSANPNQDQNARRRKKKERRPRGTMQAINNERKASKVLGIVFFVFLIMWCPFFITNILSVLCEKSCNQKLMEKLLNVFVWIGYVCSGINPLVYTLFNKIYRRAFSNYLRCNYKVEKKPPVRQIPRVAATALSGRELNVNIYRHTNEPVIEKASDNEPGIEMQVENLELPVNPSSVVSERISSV
Method in brief: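 Frozen CHO-K1 membranes expressing recombinant human 5-HT2C incubated with 1 nM [3H]mesulergine in 50 mM Tris-HCl pH 7.4 containing 0.1% ascorbic acid and pargyline. Mianserin defined nonspecific binding.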

Mus musculus [2] = assay: Antiobesity activity in C57BL/6 mouse assessed as inhibition of food intake at 50 mg/kg, ip measured after 2 to 12 hrs relative to vehicle-treated control; format: functional; conditions: C57BL/6, ip, route intraperitoneal
Method in brief: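 Male mice were acclimated 1 week at 23 ± 3 °C and 50 ± 20% humidity, then fasted 24 h. They were dosed once intraperitoneally with vehicle or compound: 50 mg/kg in C57BL/6, or 12.5, 25 or 50 mg/kg in B6.V-Lep^ob/J. Food intake was measured at 2, 6 and 12 h versus vehicle control.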

[3] = target: T2, 5-hydroxytryptamine receptor 2A (Homo sapiens, UniProt P28223); assay: Displacement of [3H]-ketanserin from human recombinant 5HT-2A receptor expressed in CHOK1 cell membranes after 60 mins; set-up: species or system CHO-K1
T2 sequence (P28223 whole entry): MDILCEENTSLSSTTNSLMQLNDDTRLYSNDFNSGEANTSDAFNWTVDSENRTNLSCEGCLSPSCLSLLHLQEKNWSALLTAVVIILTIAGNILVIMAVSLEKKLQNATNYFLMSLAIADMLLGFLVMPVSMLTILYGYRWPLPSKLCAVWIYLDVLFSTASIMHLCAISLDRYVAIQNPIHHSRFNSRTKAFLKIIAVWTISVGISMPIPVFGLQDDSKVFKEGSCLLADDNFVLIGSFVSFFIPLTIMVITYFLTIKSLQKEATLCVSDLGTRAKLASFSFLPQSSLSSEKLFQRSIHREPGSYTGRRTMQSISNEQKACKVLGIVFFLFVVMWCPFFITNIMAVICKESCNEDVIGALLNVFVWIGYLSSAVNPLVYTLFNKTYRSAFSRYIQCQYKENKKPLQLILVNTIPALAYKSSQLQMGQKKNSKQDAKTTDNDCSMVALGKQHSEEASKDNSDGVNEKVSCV
Method in brief: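 Buffer was 50 mM Tris-HCl pH 7.4 with 5 mM CaCl2 and 0.1% ascorbic acid. Test compound added at a range of concentrations.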

[4] = target: T1, 5-hydroxytryptamine receptor 2C; assay: Antagonist activity at serotonin-activated human recombinant 5HT-2C receptor expressed in HEK293 cells assessed as decrease in intracellular calcium level after 5 mins measured for 1 min by fluorescence assay; format: functional, cell-based; conditions: read-out: EC50 (the source's name)
Method in brief: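 Intracellular calcium read on HEK293 cells stably expressing human receptor, seeded 10,000 cells/well and grown 24 h at 37 °C, 5% CO2. Cells were washed with HBSS/20 mM HEPES, then loaded 50 min with Fluo-4 NW dye in HBSS with 2.5 mM probenecid. Compound was added for 5 min at 37 °C, then serotonin; fluorescence followed 1 min. Run in duplicate or quadruplicate, repeated several times; IC50 by nonlinear regression.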

Mus musculus [5] = assay: Antiobesity activity in C57BL/6 mouse assessed as inhibition of body weight gain at 50 mg/kg, ip measured after 2 to 12 hrs relative to vehicle-treated control; format: functional; conditions: C57BL/6, ip, route intraperitoneal
[6] = target: T2, 5-hydroxytryptamine receptor 2A; assay: Antagonist activity at serotonin-activated human recombinant 5HT-2A receptor expressed in HEK293 cells assessed as decrease in intracellular calcium level after 5 mins measured for 1 min by fluorescence assay; format: functional, cell-based; conditions: read-out: EC50 (the source's name)
Method in brief: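 Cells were washed with HBSS/20 mM HEPES, then loaded 50 min with Fluo-4 NW dye in HBSS with 2.5 mM probenecid. Compound was added for 5 min at 37 °C, then serotonin; fluorescence followed 1 min. Run in duplicate or quadruplicate, repeated several times; IC50 by nonlinear regression.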

Mus musculus [7] = assay: Antiobesity activity in C57BL/6 mouse assessed as inhibition of food intake at 5.6 mg/kg, ip measured after 2 to 12 hrs relative to vehicle-treated control; format: functional; conditions: C57BL/6, ip, route intraperitoneal
Method in brief: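 Male C57BL/6 mice acclimated 1 week (23 ± 3 °C, 50 ± 20% humidity), fasted 24 h, then given intraperitoneal vehicle or drug. Food intake measured over intervals of 2, 6 and 12 h and compared with vehicle control.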

[8] = target: 5-hydroxytryptamine receptor 2B (Homo sapiens, UniProt P41595); assay: Displacement of […] from human recombinant 5HT-2B receptor
Sequence of 5-hydroxytryptamine receptor 2B (P41595 whole entry): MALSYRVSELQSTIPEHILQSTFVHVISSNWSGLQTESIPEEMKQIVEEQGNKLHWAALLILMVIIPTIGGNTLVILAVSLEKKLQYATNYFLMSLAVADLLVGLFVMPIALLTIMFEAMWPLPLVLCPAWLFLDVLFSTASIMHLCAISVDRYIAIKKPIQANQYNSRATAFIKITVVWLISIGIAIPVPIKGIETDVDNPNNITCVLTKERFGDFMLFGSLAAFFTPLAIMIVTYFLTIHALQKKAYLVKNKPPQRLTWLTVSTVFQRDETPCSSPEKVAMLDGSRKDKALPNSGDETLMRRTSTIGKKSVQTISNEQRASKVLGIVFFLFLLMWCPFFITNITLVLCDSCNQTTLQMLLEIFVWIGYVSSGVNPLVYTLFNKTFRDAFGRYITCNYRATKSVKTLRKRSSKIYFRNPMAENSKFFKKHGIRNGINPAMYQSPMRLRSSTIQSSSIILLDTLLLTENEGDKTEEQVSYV

Homo sapiens [9] = species: Homo sapiens; assay: Selectivity ratio of IC50 for human recombinant 5HT-2B receptor to IC50 for human recombinant 5HT-2C receptor
[10] = target: T3, 5-hydroxytryptamine receptor 1A (Homo sapiens, UniProt P08908); assay: Displacement from [3H]8-OH-DPAT from human recombinant 5HT-1A receptor expressed in HEK293 cells after 120 mins; format: cell-based
T3 sequence (P08908 whole entry): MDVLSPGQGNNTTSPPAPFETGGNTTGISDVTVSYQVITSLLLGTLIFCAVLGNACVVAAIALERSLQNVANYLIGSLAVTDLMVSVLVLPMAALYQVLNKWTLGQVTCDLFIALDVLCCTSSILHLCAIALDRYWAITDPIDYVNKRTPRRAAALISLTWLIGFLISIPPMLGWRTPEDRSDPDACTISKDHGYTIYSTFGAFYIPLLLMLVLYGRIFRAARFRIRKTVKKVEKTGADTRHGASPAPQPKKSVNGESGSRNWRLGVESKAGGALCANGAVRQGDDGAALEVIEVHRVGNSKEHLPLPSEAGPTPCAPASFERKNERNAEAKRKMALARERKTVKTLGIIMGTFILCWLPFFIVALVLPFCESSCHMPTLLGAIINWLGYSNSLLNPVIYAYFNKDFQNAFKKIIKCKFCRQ
Method in brief: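 Membranes from HEK293-EBNA cells stably expressing recombinant human 5-HT1A. Incubated with 2 nM [3H]8-OH-DPAT and test compound at a range of concentrations in 50 mM Tris-HCl pH 7.4 with 5 mM MgSO4.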

D(2) dopamine receptor = D(2) dopamine receptor (Homo sapiens, UniProt P14416); assay: Displacement of [3H]-methylspiperone from dopamine D2L receptor (unknown origin) after 60 mins
Sequence of D(2) dopamine receptor (P14416 whole entry): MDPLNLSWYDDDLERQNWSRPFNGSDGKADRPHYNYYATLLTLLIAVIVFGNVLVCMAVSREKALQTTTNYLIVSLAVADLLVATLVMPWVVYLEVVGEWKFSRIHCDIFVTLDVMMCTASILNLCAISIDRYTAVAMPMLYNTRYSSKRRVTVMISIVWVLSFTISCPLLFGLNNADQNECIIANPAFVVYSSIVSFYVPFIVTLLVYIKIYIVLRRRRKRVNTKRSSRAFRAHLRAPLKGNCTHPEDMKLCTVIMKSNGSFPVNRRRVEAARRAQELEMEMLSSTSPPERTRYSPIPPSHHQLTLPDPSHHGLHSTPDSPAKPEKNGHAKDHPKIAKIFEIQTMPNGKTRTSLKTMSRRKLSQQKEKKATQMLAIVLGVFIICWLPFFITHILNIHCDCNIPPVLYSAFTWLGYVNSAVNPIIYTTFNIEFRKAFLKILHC
Method in brief: (§1)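 Receptor membranes incubated at 27 °C, 60 min for D2L and 30 min for D3, with [3H]methylspiperone (0.2 nM for D2L, 0.25 nM for D3) and test compound at a range of concentrations. Buffer was 50 mM Tris-HCl pH 7.4, 10 mM MgCl2, 1 mM EDTA, 120 mM NaCl. Nonspecific binding defined with haloperidol (D2) or GR103691 (D3). IC50 obtained by nonlinear regression.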

Homo sapiens [11] = species: Homo sapiens; assay: Selectivity ratio of IC50 for human recombinant 5HT-2B receptor to IC50 for human recombinant 5HT-2A receptor
[12] = target: T4, Alpha-1A adrenergic receptor (Homo sapiens, UniProt P35348); assay: Binding affinity to adrenergic alpha1A receptor (unknown origin)
T4 sequence (P35348 whole entry): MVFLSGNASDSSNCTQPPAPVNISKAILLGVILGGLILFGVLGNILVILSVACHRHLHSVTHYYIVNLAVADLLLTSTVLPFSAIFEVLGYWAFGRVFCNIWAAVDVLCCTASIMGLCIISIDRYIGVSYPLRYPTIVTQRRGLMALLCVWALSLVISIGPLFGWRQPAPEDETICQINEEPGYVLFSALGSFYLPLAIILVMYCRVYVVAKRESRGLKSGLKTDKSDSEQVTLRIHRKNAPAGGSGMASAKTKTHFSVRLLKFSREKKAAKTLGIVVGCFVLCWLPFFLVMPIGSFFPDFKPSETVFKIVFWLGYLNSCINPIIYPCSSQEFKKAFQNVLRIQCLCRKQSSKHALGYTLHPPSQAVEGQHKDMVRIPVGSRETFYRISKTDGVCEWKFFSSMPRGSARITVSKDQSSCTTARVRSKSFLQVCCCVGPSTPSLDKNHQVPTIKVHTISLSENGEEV

[13] = target: 5-hydroxytryptamine receptor 6 (Homo sapiens, UniProt P50406); assay: Displacement of [3H]-LSD from human recombinant 5HT-6 receptor expressed in CHOK1 cell membranes after 60 mins; set-up: species or system CHO-K1
Sequence of 5-hydroxytryptamine receptor 6 (P50406 whole entry): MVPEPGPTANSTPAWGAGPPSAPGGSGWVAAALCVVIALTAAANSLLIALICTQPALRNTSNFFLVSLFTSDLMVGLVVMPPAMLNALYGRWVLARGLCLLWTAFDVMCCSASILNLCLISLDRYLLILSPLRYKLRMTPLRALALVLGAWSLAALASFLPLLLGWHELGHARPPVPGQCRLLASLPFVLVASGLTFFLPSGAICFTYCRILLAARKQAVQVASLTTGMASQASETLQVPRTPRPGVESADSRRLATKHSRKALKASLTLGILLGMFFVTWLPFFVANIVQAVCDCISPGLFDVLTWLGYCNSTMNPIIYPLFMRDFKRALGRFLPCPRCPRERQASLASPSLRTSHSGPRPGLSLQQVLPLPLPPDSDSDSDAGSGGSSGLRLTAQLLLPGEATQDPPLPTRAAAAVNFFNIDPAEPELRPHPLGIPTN
Method in brief: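 CHO-K1 membranes expressing human 5-HT6 incubated with 1 nM [3H]LSD for 60 min at 27 °C in 50 mM Tris-HCl pH 7.4 containing 4 mM CaCl2 and 0.1% ascorbic acid. Terminated by filtration on glass-fiber filters presoaked in 0.5% PEI. Methiothepin defined nonspecific binding.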

[14] = target: 5-hydroxytryptamine receptor 7 (Homo sapiens, UniProt P34969); assay: Displacement of [3H]-LSD from human recombinant 5HT-7 receptor expressed in CHOK1 cell membranes after 120 mins; set-up: species or system CHO-K1
Sequence of 5-hydroxytryptamine receptor 7 (P34969 whole entry): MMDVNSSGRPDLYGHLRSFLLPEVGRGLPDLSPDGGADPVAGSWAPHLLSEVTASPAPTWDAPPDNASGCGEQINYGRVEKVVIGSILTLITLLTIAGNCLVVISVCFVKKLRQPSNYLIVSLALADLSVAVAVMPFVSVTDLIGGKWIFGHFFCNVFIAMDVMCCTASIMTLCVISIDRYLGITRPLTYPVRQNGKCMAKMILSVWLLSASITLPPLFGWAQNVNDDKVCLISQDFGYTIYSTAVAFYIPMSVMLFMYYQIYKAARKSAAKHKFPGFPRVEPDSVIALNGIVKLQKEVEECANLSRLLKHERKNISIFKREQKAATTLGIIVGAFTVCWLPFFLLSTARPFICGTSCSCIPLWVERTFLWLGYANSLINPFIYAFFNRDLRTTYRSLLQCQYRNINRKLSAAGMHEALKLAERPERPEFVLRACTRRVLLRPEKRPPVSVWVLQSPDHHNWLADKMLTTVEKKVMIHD
Method in brief: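 CHO-K1 membranes expressing human 5-HT7 incubated with 3 nM [3H]LSD for 120 min at 27 °C in 50 mM Tris-HCl pH 7.4, 10 mM MgSO4, 0.5 mM EDTA. Filtered on glass-fiber filters presoaked in 0.3% PEI. Methiothepin defined nonspecific binding.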

D(3) dopamine receptor = D(3) dopamine receptor (Homo sapiens, UniProt P35462); assay: Displacement of [3H]-methylspiperone from dopamine D3 receptor (unknown origin) after 30 mins; method in brief: as §1
Sequence of D(3) dopamine receptor (P35462 whole entry): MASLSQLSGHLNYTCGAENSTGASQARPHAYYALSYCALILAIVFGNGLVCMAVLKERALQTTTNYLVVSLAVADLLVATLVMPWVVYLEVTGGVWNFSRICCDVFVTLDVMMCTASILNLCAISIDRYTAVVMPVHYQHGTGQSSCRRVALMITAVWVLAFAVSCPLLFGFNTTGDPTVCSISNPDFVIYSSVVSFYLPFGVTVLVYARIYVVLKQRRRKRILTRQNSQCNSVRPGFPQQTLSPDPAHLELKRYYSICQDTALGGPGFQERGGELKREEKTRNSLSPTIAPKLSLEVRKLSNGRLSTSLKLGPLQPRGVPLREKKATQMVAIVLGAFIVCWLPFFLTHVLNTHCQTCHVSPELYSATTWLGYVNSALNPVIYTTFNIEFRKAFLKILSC

[15] = target: T5, Alpha-2A adrenergic receptor (Homo sapiens, UniProt P08913); assay: Binding affinity to adrenergic alpha2A receptor (unknown origin)
T5 sequence (P08913 whole entry): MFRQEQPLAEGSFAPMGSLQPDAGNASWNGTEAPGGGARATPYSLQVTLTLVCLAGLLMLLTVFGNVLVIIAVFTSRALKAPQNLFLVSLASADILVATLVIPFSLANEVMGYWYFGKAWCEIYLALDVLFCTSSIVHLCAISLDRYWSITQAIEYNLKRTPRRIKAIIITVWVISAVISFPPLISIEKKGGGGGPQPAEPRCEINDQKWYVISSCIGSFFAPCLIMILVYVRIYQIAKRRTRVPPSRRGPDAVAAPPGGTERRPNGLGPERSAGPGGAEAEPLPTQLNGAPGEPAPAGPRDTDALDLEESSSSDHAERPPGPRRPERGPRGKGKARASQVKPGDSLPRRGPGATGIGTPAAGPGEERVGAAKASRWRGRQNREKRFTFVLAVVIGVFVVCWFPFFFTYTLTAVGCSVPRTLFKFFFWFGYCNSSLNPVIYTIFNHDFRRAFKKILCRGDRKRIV

[16] = Displacement of [3H]-YM-09151-2 from cloned dopamine D4.2 receptor (unknown origin) expressed in Sf9 cells after 60 mins; set-up: species or system Homo sapiens
Method in brief: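 Sf9 membranes with cloned D4.2 receptor incubated with 0.2 nM [3H]YM-09151-2 for 60 min at 27 °C in 50 mM Tris-HCl pH 7.4, 5 mM MgCl2, 5 mM EDTA, 5 mM KCl, 1.5 mM CaCl2. Clozapine defined nonspecific binding. Filtered on glass-fiber filters presoaked in 0.3% PEI.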

| SMILES | IC50 [1] | inhibition in vivo at 50 mg/kg (Mus musculus [2]) | IC50 [3] | IC50 [4] | inhibition in vivo at 50 mg/kg (Mus musculus [5]) | IC50 [6] | inhibition in vivo at 5.6 mg/kg (Mus musculus [7]) | IC50 [8] | Ratio IC50 (Homo sapiens [9]) | IC50 [10] | IC50 (D(2) dopamine receptor) | Ratio IC50 (Homo sapiens [11]) | IC50 [12] | IC50 [13] | IC50 [14] | IC50 (D(3) dopamine receptor) | IC50 [15] | IC50 [16] |
| --- | --- | --- | --- | --- | --- | --- | --- | --- | --- | --- | --- | --- | --- | --- | --- | --- | --- | --- |
| CN1CCN(c2nc3c(c(Nc4ccc(F)cc4)n2)CCNCC3)CC1 | 337 nM | 11% | 215 nM | 1500 nM | 5.61% | 153 nM | – | – | – | – | – | – | – | – | – | – | – | – |
| Clc1cccc(N2CCNCC2)c1 [CHLOROPHENYLPIPERAZINE] | – | – | – | – | – | – | 13.1% | – | – | – | – | – | – | – | – | – | – | – |
| c1ccc(Cc2nc3c(c(Nc4ccccc4)n2)CCNCC3)cc1 | 1.98 nM | 64.2% | 2.69 nM | – | 71.8% | – | – | 89 nM | 44.9 | 395 nM | 147 nM | 33.1 | 1390 nM | 36.8 nM | 1560 nM | 272 nM | > 10000 nM | 112 nM |
| Fc1cccc(Nc2nc(Cc3ccccc3)nc3c2CCNCC3)c1 | 13.3 nM | 69.4% | 4.92 nM | – | 68.9% | 27.9 nM | – | – | – | 1250 nM | 63.3 nM | – | – | 22.2 nM | 1060 nM | 674 nM | – | 735 nM |
| COc1cccc(Nc2nc(Cc3ccccc3)nc3c2CCNCC3)c1 | 37.3 nM | 55.8% | 84.4 nM | 9.2 nM | 63.9% | 77.6 nM | – | – | – | 823 nM | 163 nM | – | – | 30.4 nM | 497 nM | 941 nM | – | 549 nM |
